Assays:
Type in all cases: cell-based, human
[1] = test system: MDA-MB-453 and SUM185PE cells; assay: SRB assay, LAR subtype TNBC cell lines taken together; settings: MDA-MB-453 and SUM185PE versus MDA-MB-231, HCC1806 and HCC70, Figure 7C
Method in brief: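 Cells seeded at predetermined densities, left to adhere, then given test compound or DMSO vehicle for 48 h. Fixed, stained with sulforhodamine B, absorbance read at 560 nm. MDA-MB-453, MDA-MB-231 and SUM185PE were grown in IMEM with 5% FBS; HCC1806 and HCC70 in RPMI-1640 with 5% FBS. Proliferation taken relative to vehicle; GI50 by non-linear regression; three independent experiments, each in triplicate.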

[2] = test system: mTORC1 signaling in MDA-MB-231 cells; assay: Immunoblotting of mTORC1 signaling pathway; settings: immunoblot
Method in brief: (§1)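 Cells (IMEM, 5% FBS) exposed to 100 nM test compound, 100 nM oligomycin, 10 nM rapamycin or DMSO vehicle for 2, 6 or 18 h. Scraped whole-cell lysates with PMSF, Na3VO4 and protease inhibitors; 10 μg protein per lane on 10% Bis-Tris SDS-PAGE, PVDF transfer. Blots probed for phospho/total AKT S473, mTOR S2448, S6K T389, RPS6 S235/236, 4E-BP1 T37/46 and GAPDH; IRDye infrared detection; two independent experiments.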

[3] = test system: mTORC1 signaling in MDA-MB-453 cells; assay: Immunoblotting of mTORC1 signaling pathway; settings: immunoblot
Method in brief: as §1

[4] = 100 nM oligomycin, 2, 6 or 18 h

SMILES	growth of LAR cells as compared to other TNBC cell lines [1]	mTOR activity (RPS6 and S6K phosphorylation) [2, 4]	mTOR activity (RPS6 and S6K phosphorylation) [3, 4]	mTOR signaling ([2]; 10 nM rapamycin, 2, 6 or 18 h)	mTOR signaling ([3]; 10 nM rapamycin, 2, 6 or 18 h)
CC[C@H]1/C=C/C=C/C[C@@H](C)[C@H](O)[C@@](C)(O)C(=O)[C@@H](C)[C@H](O)[C@@H](C)C(=O)[C@@H](C)[C@H](O)[C@@H](C)/C=C/C(=O)O[C@@H]2[C@H](C)[C@H](CC1)O[C@]1(CC[C@H](C)[C@H](C[C@@H](C)O)O1)[C@H]2C [oligomycin]	selectively inhibited the growth	but not in the resistant MDA-MB-231 cells	selectively inhibited mTOR activity		
CO[C@H]1C[C@@H]2CC[C@@H](C)[C@@](O)(O2)C(=O)C(=O)N2CCCC[C@H]2C(=O)O[C@H]([C@H](C)C[C@@H]2CC[C@@H](O)[C@H](OC)C2)CC(=O)[C@H](C)/C=C(\C)[C@@H](O)[C@@H](OC)C(=O)[C@H](C)C[C@H](C)/C=C/C=C/C=C/1C [Rapamycin]				inhibited mTOR signaling in both cell lines	inhibited mTOR signaling in both cell lines
